# Data as given in ChEMBL document CHEMBL1152488, “Synthesis and evaluation of pyrido[1,2-a]pyrimidines as inhibitors of nitric oxide synthases” (Eur J Med Chem, 2009).
# Experiments:
# [1] = target: Nitric oxide synthase, inducible (Homo sapiens) (UniProt P35228); assay: Inhibition of human iNOS expressed in insect Sf9 cells assessed as residual activity at 100 uM by Griess assay relative to control
# How it was run: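 Human iNOS made in Sf9 cells, incubated at 37 °C for 20 min in 50 mM triethanolamine pH 7.5 with 1 mM Mg2+, FAD/FMN 5 µM each, 0.5 mM NADPH, 10 µM H4B, CaM and 1 mM L-arginine. Compound 100 µM final. NADPH cleared with lactate dehydrogenase/pyruvate before Griess reaction (543 nm). Residual activity relative to 1% DMSO control; mean of 5 experiments.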
# [2] = target: T1, Nitric oxide synthase 3 (Homo sapiens) (UniProt P29474); assay: Inhibition of human eNOS assessed as residual activity at 100 uM by Griess assay relative to control
# T1 sequence (whole entry): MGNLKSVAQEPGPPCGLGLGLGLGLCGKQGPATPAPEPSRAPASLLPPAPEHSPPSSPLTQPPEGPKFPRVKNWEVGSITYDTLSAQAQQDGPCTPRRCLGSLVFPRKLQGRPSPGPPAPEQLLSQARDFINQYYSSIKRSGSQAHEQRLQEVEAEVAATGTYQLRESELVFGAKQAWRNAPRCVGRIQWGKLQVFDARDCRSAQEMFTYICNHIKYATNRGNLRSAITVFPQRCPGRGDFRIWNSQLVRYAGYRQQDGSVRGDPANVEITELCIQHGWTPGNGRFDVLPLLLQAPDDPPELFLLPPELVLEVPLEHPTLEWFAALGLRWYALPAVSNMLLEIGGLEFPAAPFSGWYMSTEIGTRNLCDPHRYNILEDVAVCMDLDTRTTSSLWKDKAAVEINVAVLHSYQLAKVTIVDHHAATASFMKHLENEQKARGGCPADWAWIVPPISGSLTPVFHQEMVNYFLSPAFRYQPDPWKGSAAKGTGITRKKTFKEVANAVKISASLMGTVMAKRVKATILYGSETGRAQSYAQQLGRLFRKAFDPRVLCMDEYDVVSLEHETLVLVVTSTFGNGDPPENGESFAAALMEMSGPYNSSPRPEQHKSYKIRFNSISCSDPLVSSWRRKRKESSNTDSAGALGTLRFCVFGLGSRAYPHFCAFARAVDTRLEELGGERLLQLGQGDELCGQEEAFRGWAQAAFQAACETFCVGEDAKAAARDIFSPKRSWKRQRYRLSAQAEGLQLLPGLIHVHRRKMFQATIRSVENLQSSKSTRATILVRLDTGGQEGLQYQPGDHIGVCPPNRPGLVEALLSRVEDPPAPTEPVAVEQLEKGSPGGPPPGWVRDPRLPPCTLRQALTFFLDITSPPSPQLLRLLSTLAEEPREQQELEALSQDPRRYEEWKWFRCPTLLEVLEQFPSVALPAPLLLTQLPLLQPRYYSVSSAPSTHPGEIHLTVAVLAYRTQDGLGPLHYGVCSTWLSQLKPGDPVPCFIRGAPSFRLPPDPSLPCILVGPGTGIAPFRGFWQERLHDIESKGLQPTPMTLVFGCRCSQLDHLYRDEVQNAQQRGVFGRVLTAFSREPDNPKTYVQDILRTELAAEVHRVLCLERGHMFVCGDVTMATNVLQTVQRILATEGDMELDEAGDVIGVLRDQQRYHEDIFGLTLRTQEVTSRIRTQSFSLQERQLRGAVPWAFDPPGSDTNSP
# How it was run: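 Human eNOS expressed in Pichia pastoris. Incubated 20 min at 37 °C in triethanolamine pH 7.5 with 0.5 mM Ca2+, CaM, H4B 10 µM, FAD/FMN 5 µM, NADPH 0.5 mM, L-arginine 1 mM and compound at 100 µM final. Nitrite read by Griess (543 nm) after LDH/pyruvate NADPH removal; % of 1% DMSO control from 5 experiments.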
# [3] = target: T2, Nitric oxide synthase, inducible (Mus musculus) (UniProt P29477); assay: Inhibition of mouse recombinant iNOS expressed in Escherichia coli assessed as NADPH consumption at 100 uM after 2 mins by spectrophotometry
# T2 sequence (whole entry): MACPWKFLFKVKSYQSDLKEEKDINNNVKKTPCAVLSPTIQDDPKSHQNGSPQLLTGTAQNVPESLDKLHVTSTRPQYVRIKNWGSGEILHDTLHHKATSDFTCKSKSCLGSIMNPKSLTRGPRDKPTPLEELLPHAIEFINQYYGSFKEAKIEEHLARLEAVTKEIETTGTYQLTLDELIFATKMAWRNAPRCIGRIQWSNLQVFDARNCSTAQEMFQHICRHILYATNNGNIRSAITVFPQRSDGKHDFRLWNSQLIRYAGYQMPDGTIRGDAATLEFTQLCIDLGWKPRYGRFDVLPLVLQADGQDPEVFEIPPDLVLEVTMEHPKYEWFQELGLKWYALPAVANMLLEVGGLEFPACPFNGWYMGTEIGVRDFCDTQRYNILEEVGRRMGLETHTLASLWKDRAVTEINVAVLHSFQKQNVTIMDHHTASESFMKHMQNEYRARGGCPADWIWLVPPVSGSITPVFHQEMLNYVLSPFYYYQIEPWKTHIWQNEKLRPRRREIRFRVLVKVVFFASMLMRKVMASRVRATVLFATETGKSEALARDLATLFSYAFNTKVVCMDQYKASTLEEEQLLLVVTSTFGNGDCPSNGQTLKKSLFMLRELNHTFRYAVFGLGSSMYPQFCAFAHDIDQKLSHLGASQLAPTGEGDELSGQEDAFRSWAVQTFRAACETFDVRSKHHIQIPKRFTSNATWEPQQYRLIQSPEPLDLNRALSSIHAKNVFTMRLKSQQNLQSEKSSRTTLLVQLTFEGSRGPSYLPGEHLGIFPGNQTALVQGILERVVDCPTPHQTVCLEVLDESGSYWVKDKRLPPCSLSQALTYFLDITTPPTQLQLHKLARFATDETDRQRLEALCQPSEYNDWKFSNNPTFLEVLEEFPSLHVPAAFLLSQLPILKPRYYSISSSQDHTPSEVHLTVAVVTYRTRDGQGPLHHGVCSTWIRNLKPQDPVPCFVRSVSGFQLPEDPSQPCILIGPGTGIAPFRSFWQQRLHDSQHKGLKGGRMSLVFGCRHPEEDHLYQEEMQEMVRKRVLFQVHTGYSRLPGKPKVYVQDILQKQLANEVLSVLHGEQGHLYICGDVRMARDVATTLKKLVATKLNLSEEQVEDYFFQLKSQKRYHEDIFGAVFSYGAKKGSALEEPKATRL
# How it was run: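 Murine iNOS from E. coli (15–50 nM final) in 50 mM Hepes pH 7.4 with 5 mM DTT, 100 µM CaCl2, 200 µM NADPH, 10 µM H4B, 100 µM L-arginine and 100 µM compound. Cofactors and compound preincubated 2 min at 37 °C, enzyme added, and A340 followed for 3 min (ε 6.2 mM-1 cm-1). Given as % of 1% DMSO control NADPH oxidase rate.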
# RAW264.7 = assay: Cytotoxicity against mouse RAW264.7 cells at 100 uM; type: cell-based; conditions: raw264.7, 100 µM
# Nitric oxide synthase, inducible (Homo sapiens), sequence (P35228 whole entry): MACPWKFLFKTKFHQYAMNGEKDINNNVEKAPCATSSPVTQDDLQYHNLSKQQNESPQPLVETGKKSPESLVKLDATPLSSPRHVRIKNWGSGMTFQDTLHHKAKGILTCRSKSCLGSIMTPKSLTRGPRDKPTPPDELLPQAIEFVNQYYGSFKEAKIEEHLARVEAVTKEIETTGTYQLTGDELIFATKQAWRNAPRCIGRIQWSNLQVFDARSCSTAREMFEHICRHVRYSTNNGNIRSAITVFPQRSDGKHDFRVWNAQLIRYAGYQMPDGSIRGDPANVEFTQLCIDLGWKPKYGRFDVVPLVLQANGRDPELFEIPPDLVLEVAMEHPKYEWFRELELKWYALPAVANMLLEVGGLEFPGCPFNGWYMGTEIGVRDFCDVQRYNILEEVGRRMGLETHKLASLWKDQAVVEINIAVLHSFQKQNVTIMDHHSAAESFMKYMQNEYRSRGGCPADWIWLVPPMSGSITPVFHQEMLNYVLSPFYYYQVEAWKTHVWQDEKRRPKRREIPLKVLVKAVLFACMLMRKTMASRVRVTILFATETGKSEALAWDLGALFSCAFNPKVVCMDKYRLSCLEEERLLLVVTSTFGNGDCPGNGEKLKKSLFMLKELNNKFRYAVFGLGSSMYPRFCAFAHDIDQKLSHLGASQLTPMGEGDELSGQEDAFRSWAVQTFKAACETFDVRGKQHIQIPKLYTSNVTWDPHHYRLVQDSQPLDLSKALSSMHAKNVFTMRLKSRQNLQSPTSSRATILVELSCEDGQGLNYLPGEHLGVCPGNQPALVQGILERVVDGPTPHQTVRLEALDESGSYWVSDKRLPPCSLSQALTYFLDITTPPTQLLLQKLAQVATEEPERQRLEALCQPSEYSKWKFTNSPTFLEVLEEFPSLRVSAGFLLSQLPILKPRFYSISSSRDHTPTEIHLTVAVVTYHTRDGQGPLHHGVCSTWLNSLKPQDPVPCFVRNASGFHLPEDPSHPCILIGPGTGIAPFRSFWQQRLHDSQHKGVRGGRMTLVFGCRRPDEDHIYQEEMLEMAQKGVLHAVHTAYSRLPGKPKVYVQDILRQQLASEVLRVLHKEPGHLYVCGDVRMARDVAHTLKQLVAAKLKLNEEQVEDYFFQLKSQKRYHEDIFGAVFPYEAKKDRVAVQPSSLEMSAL
Structure (SMILES),Activity [1],Activity [2],Remaining NADPH oxidation rate (% of DMSO control) [3],Activity (RAW264.7)
CC1=CC2=NCC(C(=O)c3ccc(OCc4ccc(C#N)cc4)cc3)CN2C=C1.[O-][Cl+3]([O-])([O-])O (stereo unspecified),105%,78%,77%,Non-toxic
CC1=CC2=NCC(C(=O)c3ccc4cc(C)ccc4c3)CN2C=C1.[O-][Cl+3]([O-])([O-])O (stereo unspecified),103%,11%,70%,Non-toxic
CC1=CC2=NCC(C(=O)c3ccc4ccccc4c3)CN2C=C1 (stereo unspecified),47%,60%,–,–
COc1ccc(-c2ccc(C(=O)C3CN=C4C=C(C)C=CN4C3)cc2)cc1.Cl (stereo unspecified),49%,57%,40%,Non-toxic
CC(=N)NCc1cccc(CN)c1,5%,105%,–,–
CC1=CC=CC2=NCC(C(=O)c3ccc(Br)cc3)CN12 (stereo unspecified),93%,86%,–,–
CC1=CC=CC2=NCC(C(=O)c3ccc(F)cc3)CN12.[O-][Cl+3]([O-])([O-])O (stereo unspecified),88%,77%,87%,Non-toxic
COc1ccc(C(=O)C2CN=C3C=CC=C(C)N3C2)cc1OC.[O-][Cl+3]([O-])([O-])O (stereo unspecified),–,–,92%,Non-toxic
O=C(c1ccc2ccccc2c1)C1CN=C2C=CC=CN2C1 (stereo unspecified),93%,60%,–,–
COc1ccc(C(=O)C2CN=C3C=C(C)C=CN3C2)cc1F.[O-][Cl+3]([O-])([O-])O (stereo unspecified),102%,84%,73%,Non-toxic
CC1=CC2=NCC(C(=O)c3ccc(-c4ccc(Br)cc4)cc3)CN2C=C1.[O-][Cl+3]([O-])([O-])O (stereo unspecified),120%,17%,64%,Non-toxic
CCSC(=N)N,6%,37%,–,–
CC1=CC2=NCC(C(=O)c3ccc(OCc4ccc(Br)cc4)cc3)CN2C=C1.Cl (stereo unspecified),83%,16%,100%,Non-toxic
CC1=CC=CC2=NCC(C(=O)c3ccc(C)cc3)CN12.[O-][Cl+3]([O-])([O-])O (stereo unspecified),–,–,94%,Non-toxic
CC1=CC2=NCC(C(=O)c3ccc4cc(C)ccc4c3)CN2C(C)=C1.[O-][Cl+3]([O-])([O-])O (stereo unspecified),83%,86%,72%,Non-toxic
CC1=CC2=NCC(C(=O)c3ccc(F)cc3)CN2C=C1 (stereo unspecified),78%,77%,–,–
N=C(NCCC[C@H](N)C(=O)O)N[N+](=O)[O-],48%,25%,–,–
CCCNC(=N)NCCC[C@H](N)C(=O)O,95%,96%,–,–
CC1=CC2=NCC(C(=O)c3ccc(-c4ccccc4)cc3)CN2C=C1 (stereo unspecified),17%,8%,–,–
CC1=CC2=NCC(C(=O)c3ccc(OCc4ccc(Cl)cc4)cc3)CN2C=C1.[O-][Cl+3]([O-])([O-])O (stereo unspecified),94%,8%,64%,Non-toxic
CC1=CC2=NCC(C(=O)c3ccc(-c4ccc(C#N)cc4)cc3)CN2C=C1.Cl (stereo unspecified),55%,55%,40%,Non-toxic
COc1ccc2cc(C(=O)C3CN=C4C=C(C)C=CN4C3)ccc2c1 (stereo unspecified),88%,98%,–,–
CC1=CC2=NCC(C(=O)c3ccc(Cl)cc3)CN2C=C1 (stereo unspecified),50%,7%,–,–
CC1=CC2=NCC(C(=O)c3ccc(Br)cc3)CN2C=C1 (stereo unspecified),69%,73%,–,–
O=C(c1ccc(Br)cc1)C1CN=C2C=CC=CN2C1 (stereo unspecified),110%,85%,–,–
CC1=CC2=NCC(C(=O)c3ccccc3)CN2C=C1 (stereo unspecified),63%,72%,–,–
O=C(c1ccc(Cl)c(Cl)c1)C1CN=C2C=CC=CN2C1.[O-][Cl+3]([O-])([O-])O (stereo unspecified),105%,89%,100%,Non-toxic
CC1=CC2=NCC(C(=O)c3ccc(-c4ccc(Br)cc4)cc3)CN2C(C)=C1 (stereo unspecified),89%,15%,72%,–
CC1=CC=CC2=NCC(C(=O)c3ccc4ccccc4c3)CN12 (stereo unspecified),89%,75%,–,–
